Test results as given in ChEMBL document CHEMBL4184244, “Synthesis, kinetics and inhibition of Escherichia coli Heptosyltransferase I by monosaccharide analogues of Lipid A” (Bioorg Med Chem Lett, 2018).
Calls of active or inactive are those of the source. The calls are words filed in the database; no cut-off is given here.

Experiments:
[1] = biological target: T1, Lipopolysaccharide heptosyltransferase 1 (Escherichia coli (strain K12)) (UniProt P24173); assay: Substrate activity at Escherichia coli Heptosyltransferase I assessed as ADP release at 100 uM using phospho(enol)pyruvate and NADH by pyruvate kinase and LDH based ADP/NADH coupling assay
T1 sequence (whole entry): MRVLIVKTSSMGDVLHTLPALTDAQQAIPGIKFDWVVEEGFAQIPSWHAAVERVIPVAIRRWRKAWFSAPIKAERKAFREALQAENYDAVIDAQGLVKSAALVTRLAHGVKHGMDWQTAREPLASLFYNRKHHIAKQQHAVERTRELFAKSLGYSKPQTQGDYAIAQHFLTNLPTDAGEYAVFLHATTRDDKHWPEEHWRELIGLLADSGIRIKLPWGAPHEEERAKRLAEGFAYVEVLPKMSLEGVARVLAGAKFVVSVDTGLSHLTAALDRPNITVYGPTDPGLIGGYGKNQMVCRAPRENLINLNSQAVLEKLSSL
Outline: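 Screening for acceptor-substrate (nucleophile) use by HepI. Each compound replaces the normal Kdo2-Lipid A-type acceptor. ADP-heptose is the heptose donor. Free glucose and galactose and their α- and β-methyl glycosides were screened the same way before the synthesized compounds.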

[2] = biological target: T1, Lipopolysaccharide heptosyltransferase 1 (Escherichia coli (strain K12)); assay: Inhibition of Escherichia coli Heptosyltransferase I assessed as reduction in ADP release at 1 mM using ODLA and ADP-heptose substrates in presence of phospho(enol)pyruvate and NADH by pyruvate kinase and LDH based ADP/NADH coupling assay
[3] = biological target: T2, Lipopolysaccharide heptosyltransferase 1 (Escherichia coli (strain K12), UniProt P24173); assay: Inhibition of Escherichia coli Heptosyltransferase I assessed as reduction in ADP release using ODLA and ADP-heptose substrates in presence of phospho(enol)pyruvate and NADH by pyruvate kinase and LDH based ADP/NADH coupling assay
T2 sequence (P24173 whole entry): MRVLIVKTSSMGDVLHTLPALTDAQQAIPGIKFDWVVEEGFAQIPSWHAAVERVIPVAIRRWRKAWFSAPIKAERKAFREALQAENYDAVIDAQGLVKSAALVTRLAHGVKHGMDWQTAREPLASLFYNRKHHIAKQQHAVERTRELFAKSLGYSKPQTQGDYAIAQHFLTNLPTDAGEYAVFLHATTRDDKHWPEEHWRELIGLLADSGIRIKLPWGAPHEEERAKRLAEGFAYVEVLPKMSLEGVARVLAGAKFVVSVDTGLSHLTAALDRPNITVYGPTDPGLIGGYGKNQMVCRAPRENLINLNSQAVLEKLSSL

[4] = compound: CCCC/C=C/CO[C@@H]1O[C@H](CO)[C@@H](O)[C@H](O)[C@H]1O; assay: (§1) Noncompetitive inhibition of Escherichia coli Heptosyltransferase I assessed as reduction in ADP release by measuring ODLA Kcat at 100 uM using ODLA and ADP-heptose substrates in presence of phospho(enol)pyruvate and NADH by pyruvate kinase and LDH dependent ADP/NADH coupling assay based Lineweaver-Burk plot
[5] = compound: CCCC/C=C/CO[C@@H]1O[C@H](CO)[C@@H](O)[C@H](O)[C@H]1O; assay: as §1, with “Noncompetitive mixed type” for “Noncompetitive”, “measuring ADP-heptose” for “measuring ODLA”, “at 10” for “at 100”
[6] = compound: CCCC/C=C/CO[C@@H]1O[C@H](CO)[C@@H](O)[C@H](O)[C@H]1O; assay: as §1, with “Km” for “Kcat”, “1000” for “100”
[7] = compound: CCCC/C=C/CO[C@@H]1O[C@H](CO)[C@@H](O)[C@H](O)[C@H]1O; assay: as §1, with “Noncompetitive mixed type” for “Noncompetitive”, “ADP-heptose Km” for “ODLA Kcat”, “1000” for “100”
[8] = compound: CCCC/C=C/CO[C@@H]1O[C@H](CO)[C@@H](O)[C@H](O)[C@H]1O; assay: as §1, with “Noncompetitive mixed type” for “Noncompetitive”, “ADP-heptose Km” for “ODLA Kcat”, “10” for “100”
[9] = compound: CCCC/C=C/CO[C@@H]1O[C@H](CO)[C@@H](O)[C@H](O)[C@H]1O; assay: as §1, with “Km” for “Kcat”, “10” for “100”
[10] = compound: CCCC/C=C/CO[C@@H]1O[C@H](CO)[C@@H](O)[C@H](O)[C@H]1O; assay: as §1, with “Km” for “Kcat”
[11] = compound: CCCC/C=C/CO[C@@H]1O[C@H](CO)[C@@H](O)[C@H](O)[C@H]1O; assay: as §1, with “1000” for “100”
[12] = compound: CCCC/C=C/CO[C@@H]1O[C@H](CO)[C@@H](O)[C@H](O)[C@H]1O; assay: as §1, with “Noncompetitive mixed type” for “Noncompetitive”, “measuring ADP-heptose” for “measuring ODLA”
[13] = compound: CCCC/C=C/CO[C@@H]1O[C@H](CO)[C@@H](O)[C@H](O)[C@H]1O; assay: as §1, with “Noncompetitive mixed type” for “Noncompetitive”, “ADP-heptose Km” for “ODLA Kcat”
[14] = compound: CCCC/C=C/CO[C@@H]1O[C@H](CO)[C@@H](O)[C@H](O)[C@H]1O; assay: as §1, with “10” for “100”
[15] = compound: CCCC/C=C/CO[C@@H]1O[C@H](CO)[C@@H](O)[C@H](O)[C@H]1O; assay: as §1, with “Noncompetitive mixed type” for “Noncompetitive”, “measuring ADP-heptose” for “measuring ODLA”, “at 1000” for “at 100”

| Molecule | Activity [1] | inhibition [2] | Ki [3] [µM] | other results |
| --- | --- | --- | --- | --- |
| CCCCCCCC/C=C/CO[C@H]1O[C@H](CO)[C@H](O)[C@H](O)[C@H]1O | inactive | inactive |  |  |
| O=C[C@H](O)[C@@H](O)[C@@H](O)[C@H](O)CO [GALACTOSE] | inactive | 28.5% | 500 |  |
| CCCCCCCCO[C@@H]1O[C@H](CO)[C@@H](O)[C@H](O)[C@H]1O | inactive | 8.3% |  |  |
| CCCCCC/C=C/CO[C@@H]1O[C@H](CO)[C@@H](O)[C@H](O)[C@H]1O | inactive | 4.2% |  |  |
| CO[C@@H]1O[C@H](CO)[C@@H](O)[C@H](O)[C@H]1O | inactive | 19.5% | 680 |  |
| CCCCC/C=C/CO[C@@H]1O[C@H](CO)[C@@H](O)[C@H](O)[C@H]1O | inactive | 11.9% |  |  |
| CCCCCC/C=C/CO[C@@H]1O[C@H](CO)[C@H](O)[C@H](O)[C@H]1O | inactive | 6.3% |  |  |
| CCCCCC/C=C/CO[C@H]1O[C@H](CO)[C@H](O)[C@H](O)[C@H]1O | inactive | 8.8% |  |  |
| CO[C@H]1O[C@H](CO)[C@H](O)[C@H](O)[C@H]1O | inactive | 8.8% |  |  |
| CCCCCCCC/C=C/CO[C@H]1O[C@H](CO)[C@@H](O)[C@H](O)[C@H]1O | inactive | inactive |  |  |
| CCCC/C=C/CO[C@@H]1O[C@H](CO)[C@H](O)[C@H](O)[C@H]1O | inactive | 22.6% | 570 |  |
| C=CCO[C@@H]1O[C@H](CO)[C@H](O)[C@H](O)[C@H]1O | inactive | 10% |  |  |
| OC[C@H]1OC(O)[C@H](O)[C@@H](O)[C@@H]1O (stereo partly specified) [DEXTROSE] | inactive |  | 280 |  |
| CCCCCCCC/C=C/CO[C@@H]1O[C@H](CO)[C@@H](O)[C@H](O)[C@H]1O | inactive | 23.4% | 520 |  |
| CO[C@H]1O[C@H](CO)[C@@H](O)[C@H](O)[C@H]1O | inactive | 27.8% | 370 |  |
| CCCCCC/C=C/CO[C@H]1O[C@H](CO)[C@@H](O)[C@H](O)[C@H]1O | inactive | 16.7% |  |  |
| C=CCO[C@@H]1O[C@H](CO)[C@@H](O)[C@H](O)[C@H]1O | inactive | 19.6% | 650 |  |
| CCCC/C=C/CO[C@@H]1O[C@H](CO)[C@@H](O)[C@H](O)[C@H]1O | inactive | 29.7% | 340 |  |
| CCCCCCCC/C=C/CO[C@@H]1O[C@H](CO)[C@H](O)[C@H](O)[C@H]1O | inactive | 5% |  |  |
| CCCCC/C=C/CO[C@@H]1O[C@H](CO)[C@H](O)[C@H](O)[C@H]1O | inactive | 7.8% |  |  |
| CO[C@@H]1O[C@H](CO)[C@H](O)[C@H](O)[C@H]1O | inactive | 7% |  |  |
| Lipopolysaccharide heptosyltransferase 1 (Escherichia coli (strain K12)), P24173 (protein) MRVLIVKTSSMGDVLHTLPALTDAQQAIPGIKFDWVVEEGFAQIPSWHAAVERVIPVAIRRWRKAWFSAPIKAERKAFREALQAENYDAVIDAQGLVKSAALVTRLAHGVKHGMDWQTAREPLASLFYNRKHHIAKQQHAVERTRELFAKSLGYSKPQTQGDYAIAQHFLTNLPTDAGEYAVFLHATTRDDKHWPEEHWRELIGLLADSGIRIKLPWGAPHEEERAKRLAEGFAYVEVLPKMSLEGVARVLAGAKFVVSVDTGLSHLTAALDRPNITVYGPTDPGLIGGYGKNQMVCRAPRENLINLNSQAVLEKLSSL |  |  |  | kcat [4]: 1.3 s⁻¹; kcat [5]: 2.8 s⁻¹; Km [6]: 65 µM; Km [7]: 38 µM; Km [8]: 277 µM; Km [9]: 114 µM; Km [10]: 108 µM; kcat [11]: 0.9 s⁻¹; kcat [12]: 1.6 s⁻¹; Km [13]: 135 µM; kcat [14]: 1.4 s⁻¹; kcat [15]: 0.76 s⁻¹ |
